An excerpt weighted towards active compounds, which were near 4.1% of everything screened.
KCNK3 block = human KCNK3 channel inhibitors, primary screen, CHO cells, FluxOR thallium flux, B-score; Potassium channel subfamily K member 3 (Homo sapiens), O14649; FluxOR fluorescence; hits give low values; B-score at 10 µM; 340,000 compounds, 0.84% hits; AID 602410, 2012;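 active = B-score under library mean minus 4 SD, starting fluorescence ratio at most library mean plus 5 SD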;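 note: more negative B-score means stronger inhibition of thallium flux through KCNK3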
hERG rescue = hERG rescue from dofetilide block, primary screen, cell-based, CHO-hERG, FluxOR thallium flux, dofetilide IC70; Voltage-gated inwardly rectifying potassium channel KCNH2 (Homo sapiens), Q12809; dofetilide IC70 present; activation (rescue from dofetilide block), less the hit threshold, % at 10 µM; 310,000 compounds, 0.51% hits; AID 1511, 2009;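 active = activation above the mean of controls blocked by dofetilide plus 5 SD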;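 note: thallium influx through hERG after potassium depolarization seen as dye fluorescence rise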
KCNK9 block = KCNK9 potassium channel inhibitors, primary screen, HEK293 cells, thallium flux; Potassium channel subfamily K member 9 (Homo sapiens), Q9NPC2; FluxOR thallium flux fluorescence; hits give low values; B-score at 10 µM; 310,000 compounds, 1.2% hits;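 active = ratio B-score over 3 SD below the library mean, with starting fluorescence within 5 SD of its mean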;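 note: negative B-score means less thallium flux so channel inhibition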
KCNQ1 inh = inhibitors of human KCNQ1 channel, primary screen, cell-based, thallium flux, high-throughput; Potassium voltage-gated channel subfamily KQT member 1 (Homo sapiens), P51787; AID 2642, 2010; B-score at 10 µM; 310,000 compounds, 1.3% hits; CHO-K1 KCNQ1, FluxOR thallium flux fluorescence; hits give high values;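 active = compounds whose thallium flux B-score, printed positive for inhibition, exceeds three library SD while starting fluorescence stays within three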;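 note: channel opened by potassium depolarization with thallium stimulus after 20 min compound exposure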
Target sequence (P51787 whole entry, looked up): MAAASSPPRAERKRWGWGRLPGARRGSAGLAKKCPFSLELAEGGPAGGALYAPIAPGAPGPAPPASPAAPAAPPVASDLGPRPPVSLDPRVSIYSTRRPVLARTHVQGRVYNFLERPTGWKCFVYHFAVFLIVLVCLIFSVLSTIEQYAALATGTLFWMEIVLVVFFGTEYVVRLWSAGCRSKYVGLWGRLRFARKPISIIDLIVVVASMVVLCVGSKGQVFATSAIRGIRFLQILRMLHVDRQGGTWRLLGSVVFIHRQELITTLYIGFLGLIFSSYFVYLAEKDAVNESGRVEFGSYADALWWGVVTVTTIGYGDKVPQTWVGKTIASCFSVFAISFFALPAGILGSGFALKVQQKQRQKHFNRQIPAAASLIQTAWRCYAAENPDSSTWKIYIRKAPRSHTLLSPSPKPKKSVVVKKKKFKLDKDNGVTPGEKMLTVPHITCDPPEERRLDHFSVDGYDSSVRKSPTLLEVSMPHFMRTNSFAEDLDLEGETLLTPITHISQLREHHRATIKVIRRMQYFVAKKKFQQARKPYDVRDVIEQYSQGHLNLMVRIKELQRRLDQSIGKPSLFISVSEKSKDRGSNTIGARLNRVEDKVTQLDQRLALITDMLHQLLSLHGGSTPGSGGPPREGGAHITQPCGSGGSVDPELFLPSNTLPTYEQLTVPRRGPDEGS
KCNQ1 pot = potentiators or activators of KCNQ1 channel, primary screen, cell-based, thallium flux, high-throughput; AID 2648, 2010; B-score at 10 µM; Potassium voltage-gated channel subfamily KQT member 1 (Homo sapiens), P51787; CHO-K1 KCNQ1, thallium flux FluxOR fluorescence; hits give high values; 310,000 compounds, 0.35% hits;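 active = fluorescence ratio B-score, a plate-corrected score, at least three library SD, with initial intensity B-score within 5 SD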
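Doses: Single concentration per compound, DMSO matched to controls | Test system: KCNQ1-transfected CHO-K1 cells | Timing: 90 min dye loading and 20 min compound exposure, both at room temperature | Measured by: Kinetic FluxOR thallium fluorescence, 10-s 1-Hz baseline, 110-s post-stimulus read | Medium: Assay buffer with matched DMSO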
Cl transport mod = KCC2 cotransporter modulators, thallium flux, primary screen, cell-based, HEK293 KCC2, FluoZin-2 fluorescence, MLSMR; KCC2 cells, thallium flux FluoZin-2 fluorescence; B-score of Tl+ flux slope (higher = more flux/activation; lower = inhibition) at 10 µM; 190,000 compounds, 2.2% hits; AID 1456, 2008;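 active = thallium flux slope and its plate-corrected score both differing from the plate sample mean at a set confidence after two filtering rounds, in either direction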;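 note: slope of fluorescence scaled to starting intensity during 10 to 20 s after thallium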
KCNK9 inh conf = KCNK9 potassium channel inhibitors, confirmation, HEK293 cells, thallium flux, duplicate | inhibition, % at 10 µM | shares compounds with KCNK9 block | 4,900 compounds, 43% hits | FluxOR thallium flux fluorescence;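 active = thallium signal inhibited by more than 5 SD of the compound-free buffer control wells, on both duplicate plates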;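 note: 0% = assay buffer control wells without compound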
Kir21 sel = mouse Kir2.1 channel inhibition, confirmation, selectivity assay for KCNK9 modulator project, cell-based, HEK293, thallium flux; AID 492993, 2010; shares compounds with KCNK9 block; Kir2.1 cells, FluxOR thallium flux fluorescence; inhibition, % at 10 µM; 4,900 compounds, 4% hits;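 active = thallium signal drop more than 5 SD beyond the mean of the no-compound control wells, seen in both duplicate plates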;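 note: signal is fluorescence rise after thallium addition divided by baseline fluorescence; plate controls were assay buffer only for no effect and full block by chlorpromazine control for full effect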
HEK293 Tl ctr = thallium flux in non-induced HEK293 cells, confirmation, counter-screen for KCNK9 inhibitor project, cell-based, second counter screen, non-induced KCNK9-HEK293. shares compounds with KCNK9 block. FluxOR thallium flux. inhibition, % at 10 µM. 4,900 compounds, 40% hits. AID 492997, 2010;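 active = thallium signal drop beyond 5 SD of the untreated control mean, on both duplicate plates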;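 note: plate controls were buffer only IC0 wells for no effect and SID17386958 at its maximal inhibitory level for full effect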
* = called active by the depositor; i = inactive; . = no result given.

SMILES	KCNK3 block	hERG rescue	KCNK9 block	KCNQ1 inh	KCNQ1 pot	Cl transport mod	KCNK9 inh conf	Kir21 sel	HEK293 Tl ctr
O=[N+]([O-])c1cc(Cc2ccccc2)cc(C=Nc2ccc(N3CCOCC3)cc2)c1O	i	0	i	i	i	-2.1	.	.	.
O=C(/C=C/c1ccco1)Oc1cc(Br)cc(/C=N/NC(=O)c2ccccc2O)c1	i	-11	-14*	i	i	0.058	76%*	i	38%*
COC(=O)C(Cc1ccc(OC(=O)c2ccc(C)cc2)cc1)N1Cc2ccccc2C1=O (stereo not drawn)	i	-4	i	i	i	.	i	i	i
Cc1nc(SCc2nc3c(O)cccc3[nH]2)c2oc3ccccc3c2n1	i	.	.	.	.	.	.	.	.
COc1ccc(CCCc2nnc(SCC(=O)NN)o2)c(C)c1	i	-2	i	i	i	.	.	.	.
CC(C)CC1Nc2ncnc(N3CCCCC3)c2N(Cc2ccccc2)C1=O (stereo not drawn)	i	-9	-9.1*	i	i	.	39%*	i	38%*
N/C(=N\OC(=O)CSc1ccccc1)c1ccncc1	i	-1	i	i	i	.	.	.	.
Cn1cc(/C=N/n2cnc3scc(-c4ccccc4)c3c2=O)c2ccccc21	i	-10	i	i	i	-0.32	i	i	i
CCCOc1ccc(/C=N/NC(=O)CN2CCCCC2)cc1OCC	i	-6	i	i	i	.	.	.	.
CCCCn1c(SCC(=O)Nc2cc(C)on2)nc2ccccc2c1=O	i	-8	i	i	i	.	.	.	.
CC(=O)OC1CCC2(C)C(CCC3C2CC(=O)C2(C)C3CC(C3CCCC3=O)C2C(C)=O)C1 (stereo not drawn)	i	.	.	.	.	.	.	.	.
Cc1cc(C)c2[nH]c(O)c(N=NC3=NC(=O)CS3)c2c1	i	-15	i	i	i	0.51	.	.	.
O=C(Nc1cccc(Cl)c1N1CCCC1)c1ccco1	i	-8	-9.9*	i	i	.	i	i	29%*
Cc1ccc(C)n1-n1c(C)nc2sc(-c3ccccc3)cc2c1=O	i	-11	i	i	i	0.62	i	i	i
CC1(C)C(C=C(Cl)Cl)C1C(=O)N/N=C/c1ccccc1F (stereo not drawn)	i	-13	-9.5*	i	i	.	i	i	27%*
O=C(CSCc1ccccc1)Nc1ccc2c(c1)OCO2	i	-4	i	i	i	.	.	.	.
O=C(O)C(=Cc1cccc([N+](=O)[O-])c1)c1ccc(Cl)cc1	i	.	.	.	.	.	.	.	.
CCOC(=O)c1cnn(-c2ncnc3sc4c(c23)CCC4)c1N	i	-10	i	i	i	0.8	.	.	.
Cc1ccnc(NC(=O)C23CC4CC(CC(C4)C2)C3)c1	i	-3	i	i	i	.	i	i	i
CCOC(=O)c1sc2nc(CC(=O)OC)nc(N3CCN(c4ccc(OC)cc4)CC3)c2c1C	i	-3	i	i	i	.	i	i	i
Cc1cccc(OCC(=O)Nc2nnc(S(=O)(=O)N3CCCCCC3)s2)c1	i	-6	i	i	i	.	.	.	.
COc1ccccc1N1CCN(C(C)C(=O)N2CC(C)OC(C)C2)CC1 (stereo not drawn)	i	-14	i	i	i	0.88	.	.	.
COc1ccc(C=O)cc1CN1CCCN(Cc2ccccc2F)S1(=O)=O	i	-2	i	i	i	.	.	.	.
O=C1/C(=C\c2cccc(O)c2O)SC(=S)N1Cc1ccccc1	i	0	i	i	i	.	.	.	.
COc1ccc(OC)c(NC(=O)C2CCCN(S(C)(=O)=O)C2)c1 (stereo not drawn)	i	-4	i	i	i	.	.	.	.
SMILES	KCNK3 block	hERG rescue	KCNK9 block	KCNQ1 inh	KCNQ1 pot	Cl transport mod	KCNK9 inh conf	Kir21 sel	HEK293 Tl ctr
Cc1ccc(-c2ccc(C(=O)Nc3cccc(F)c3)o2)c2ccccc12	i	-17	i	i	i	0.044	i	i	i
COc1cc(/C=C/C(=O)c2ccc(NS(=O)(=O)c3ccc(C)cc3)cc2)ccc1OC(F)F	i	-3	i	i	i	-1.8	i	i	i
O=C(c1ccc(CS(=O)c2ccccc2Cl)o1)N1CCN(c2ccccn2)CC1 (stereo not drawn)	i	-16	i	i	i	.	.	.	.
CCc1cccc(NC(=O)CCS(=O)(=O)c2ccc(Br)cc2)c1	i	-5	i	i	i	.	.	.	.
Cc1cc(C(=O)N2CCCC(N3CCN(c4cccc(C(F)(F)F)c4)CC3)C2)nn1C (stereo not drawn)	i	-7	i	i	i	.	i	i	i
O=C(CCCn1c(=S)[nH]c2cc3c(cc2c1=O)OCO3)NCc1ccccc1Cl	i	-8	i	i	i	.	.	.	.
CCCC[C@@H]1CCCO[C@@](C(=O)NCc2ccccn2)(C(F)(F)F)C1	i	-5	i	i	i	.	.	.	.
CCN(Cc1ccc(O)cc1)CC1CCCN(CCc2cccc(F)c2)C1 (stereo not drawn)	i	-7	i	i	i	.	.	.	.
CCOc1ccc(-c2nc(C#N)c(N3CCCCCC3)o2)cc1	i	-20	-8.6*	i	i	0.43	50%*	i	40%*
Cc1[nH]c(=O)[nH]c(=O)c1NS(=O)(=O)c1ccc2c(c1)CCCC2	i	-3	i	i	i	1.6	.	.	.
Cc1cc2ccccn2c1C(=O)c1ccccc1Br	i	-8	-8.3*	i	i	.	i	i	i
NC(=O)c1ncn([C@@H]2O[C@H](CNCc3ccc(-c4cc(C(F)(F)F)ccc4Cl)o3)[C@@H](O)[C@H]2O)n1	i	.	.	.	.	.	.	.	.

Assay outcomes as filed in PubChem BioAssay.
